Results on seven compounds are retold here after ChEMBL document CHEMBL1126553, “Antioxidant and neutrophil-inhibiting properties of new 2-O-methyl-6-(alkylthio)ascorbic acid derivatives” (J Med Chem, 1993).

Activity calls are given as the source filed them. The calls are words filed in the database; no cut-off is given here.

The species named for data set [1] is Homo sapiens. In words: Inhibitory effect on superoxide anion formation of fMLP-stimulated neutrophils at 1 uM by cytochrome c assay; Did not inhibit or weakly inhibited. The data set is classed as functional.
The species entered for data set [2] is Rattus norvegicus. In words: Tested for inhibition of lipid peroxidation in rat liver microsomes. The class given is functional. An outline of the steps:
(§1)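 Wistar rat liver microsomes (1 mg/mL) in 50 mM potassium phosphate, pH 7.2, with 50 μM ADP and 5 μM […]. Compound or DMSO was preincubated at 25 °C (5 min per methods; legend says 3 min). Peroxidation was started with 1 mM NADPH. After 15 min, malondialdehyde was measured by thiobarbituric acid at 532 nm. Mean ± SEM, n = 3.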
For orientation: Liver microsomes are a subcellular fraction often used to study metabolism.

The species entered for data set [3] is Homo sapiens. As to the kind of experiment: Inhibition of fMLP-induced secretion of beta-glucurodinase (azurophilic granules). The class given is functional. An outline of the steps: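 Neutrophils at 5 × 10⁶/mL were primed with 5 μg/mL cytochalasin B (4 min, 37 °C), given compound in 0.1% DMSO for 3 min, then 100 nM fMLP for 15 min. Stopped on ice and pelleted. Supernatant β-glucuronidase was assayed with 4-methylumbelliferyl-β-D-glucuronide, pH 4.0, 15 min at 37 °C; fluorescence ex 365/em 460 nm. n = 3.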

The species entered for data set [4] is Homo sapiens. In words: Inhibition of fMLP-induced secretion of lysozyme (azurophilic and specific granules). The class given is functional.
The species named for data set [5] is Homo sapiens. In words: Maximum inhibition of MLP-induced oxidative burst in a cell density of 2 x 10 e 6 cells/mL. The class given is functional.
Data set [6] is described as follows: Dissociation constant in aqueous system. The data set is classed as physicochemical.
The species named for data set [7] is Homo sapiens. As to the kind of experiment: Inhibitory effect on superoxide anion formation of fMLP-stimulated neutrophils at 1 uM by cytochrome c assay. The class given is functional.
The species entered for data set [8] is Rattus norvegicus. In words: Inhibition of Fe(2+)/ADP-induced lipid peroxidation of rat liver microsomes. The class given is functional. The procedure, abridged: as §1
Data set [9] is filed under the species Homo sapiens. As to the kind of experiment: Inhibition of fMLP-induced oxidative burst in a cell density of 5 x 10 e 5 cells/mL. The class given is functional, cell-based.
The species named for data set [10] is Homo sapiens. In words: Inhibition of fMLP-stimulated superoxide production in a cell density of 5 x 10 e 6 cells/mL. The data set is classed as functional, cell-based.
The species named for data set [11] is Homo sapiens. In words: Inhibition of fMLP-induced oxidative burst in a cell density of 2 x 10 e 6 cells/mL. The data set is classed as functional, cell-based.
The species named for data set [12] is Homo sapiens. As to the kind of experiment: Maximum Inhibition of fMLP-stimulated superoxide production in a cell density of 5 x 10 e 6 cells/mL. The class given is functional.
Data set [13] is filed under the species Homo sapiens. In words: Tested for inhibition of fMLP induced secretion of lysozyme from human neutrophil cells; Did not influence or inactive. The class given is functional, cell-based.
Data set [14] is described as follows: Dissociation constant in aqueous solution. The data set is classed as physicochemical.

As usually defined, the inhibition is the drop in the measured response relative to a control, in per cent. The term IC50 denotes the concentration that inhibits the measured activity by half. Read a high IC50 as a need for much substance. As to `CCCCCCCCCCCCSCC(O)C1OC(O)=C(OC)C1=O` (stereo not drawn), in the data set listed under Homo sapiens [1], the inhibition result was “Did not inhibit or weakly inhibited”. In the data set listed under Rattus norvegicus [2], this compound came in with an IC50 of 2.5 µM.
Take `COC1=C(O)OC(C(O)CSc2ccccc2)C1=O` (stereo not drawn): in the data set listed under Homo sapiens [1], the inhibition result was “Did not inhibit or weakly inhibited”.
What is called pKa is the pH at which an ionisable group is half protonated. Lower therefore signals a group that gives up its proton readily. As for `CCCCCCCCCCCCCCCCSCC(O)C1OC(O)=C(OC)C1=O` (stereo not drawn), the IC50 in the data set filed under Homo sapiens [3] amounted to 7 µM; in the data set filed under Homo sapiens [4], 2.5 µM; in the data set listed under Rattus norvegicus [8] it was 2 µM; in the data set listed under Homo sapiens [9], 0.6 µM; in the data set filed under Homo sapiens [10], 3.7 µM; in the data set listed under Homo sapiens [11], 1.25 µM. The Max inhibition concentration in the data set filed under Homo sapiens [5] is 5 µM; in the data set filed under Homo sapiens [12], 10 µM. The pKa in data set [6] came to 3.32. The inhibition at 1 µM in the data set filed under Homo sapiens [7] turned out to be 80%.
For `CCCCCCCCSCC(O)C1OC(O)=C(OC)C1=O` (stereo not drawn), in the data set listed under Homo sapiens [1], the inhibition result is recorded as “Did not inhibit or weakly inhibited”.
Same read-out and setting: the value for `CCCCCCCCCCCCCCCCSCC(O)C1OC(=O)C(OC)=C1OC` (stereo not drawn) was “Did not inhibit or weakly inhibited”.
Regarding `CCCCCCCCCCCCCCCCSCC(O)C1OC(=O)C(O)=C1OC` (stereo not drawn), the inhibition result in the data set listed under Homo sapiens [13] was “inactive”. Further, in data set [14], the pKa was 7.7.
`CCCCCCCCCCCCCCCCCCSCC(O)C1OC(O)=C(OC)C1=O` (stereo not drawn): 1 µM produced 40% inhibition in the data set filed under Homo sapiens [7].
